Source: ChEMBL document CHEMBL1250470, “Synthesis and CYP24A1 inhibitory activity of (E)-2-(2-substituted benzylidene)- and 2-(2-substituted benzyl)-6-methoxy-tetralones” (Eur J Med Chem, 2010)

Tests used:
Assay type in all cases: cell-based, CHO; call rule not given here
[1] = biological target: 1,25-dihydroxyvitamin D(3) 24-hydroxylase, mitochondrial (Homo sapiens, UniProt Q07973, L148F); assay: Inhibition of CYP24A1 L148F mutant expressed in […]
In short: (§1)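 V79-4 Chinese hamster lung fibroblasts stably expressing wild-type or mutant (L148F, M416T) CYP24A1 were grown in DMEM with FCS, antibiotics and hygromycin at 5% CO₂, then subcultured into 6-well plates for 24 h. Incubation was for 6 h in 1% BSA DMEM with 100,000 CPM/well [1β-³H]1α,25-(OH)₂D₃ and DPPD antioxidant. Inhibitors, from ethanol stocks, were tested at 10⁻⁴–10⁻⁷ M. Methanol stopped the reaction, followed by scintillation counting.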

[2] = biological target: T1, 1,25-dihydroxyvitamin D(3) 24-hydroxylase, mitochondrial (Homo sapiens, UniProt Q07973); assay: Inhibition of CYP24A1 expressed in […]
T1 sequence (Q07973 whole entry): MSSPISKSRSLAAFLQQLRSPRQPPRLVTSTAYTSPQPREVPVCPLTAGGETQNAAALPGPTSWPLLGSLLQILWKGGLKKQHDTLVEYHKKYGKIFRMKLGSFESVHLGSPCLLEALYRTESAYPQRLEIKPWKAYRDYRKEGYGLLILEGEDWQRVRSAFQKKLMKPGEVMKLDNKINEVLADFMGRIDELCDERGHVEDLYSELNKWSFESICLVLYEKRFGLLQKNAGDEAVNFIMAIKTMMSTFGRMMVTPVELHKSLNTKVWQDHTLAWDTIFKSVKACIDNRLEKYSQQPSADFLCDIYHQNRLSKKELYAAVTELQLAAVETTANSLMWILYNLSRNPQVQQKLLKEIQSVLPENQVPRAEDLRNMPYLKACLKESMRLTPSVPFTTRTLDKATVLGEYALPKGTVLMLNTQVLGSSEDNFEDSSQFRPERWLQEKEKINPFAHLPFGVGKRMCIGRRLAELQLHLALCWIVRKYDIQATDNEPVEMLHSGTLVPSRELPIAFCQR

[3] = biological target: 1,25-dihydroxyvitamin D(3) 24-hydroxylase, mitochondrial (Homo sapiens, UniProt Q07973, M416T); assay: Inhibition of CYP24A1 M416T mutant expressed in […]; in short: as §1
[4] = biological target: T2, Sterol 26-hydroxylase, mitochondrial (Homo sapiens, UniProt Q02318); assay: Inhibition of CYP27A1 expressed in […]
T2 sequence (Q02318 whole entry): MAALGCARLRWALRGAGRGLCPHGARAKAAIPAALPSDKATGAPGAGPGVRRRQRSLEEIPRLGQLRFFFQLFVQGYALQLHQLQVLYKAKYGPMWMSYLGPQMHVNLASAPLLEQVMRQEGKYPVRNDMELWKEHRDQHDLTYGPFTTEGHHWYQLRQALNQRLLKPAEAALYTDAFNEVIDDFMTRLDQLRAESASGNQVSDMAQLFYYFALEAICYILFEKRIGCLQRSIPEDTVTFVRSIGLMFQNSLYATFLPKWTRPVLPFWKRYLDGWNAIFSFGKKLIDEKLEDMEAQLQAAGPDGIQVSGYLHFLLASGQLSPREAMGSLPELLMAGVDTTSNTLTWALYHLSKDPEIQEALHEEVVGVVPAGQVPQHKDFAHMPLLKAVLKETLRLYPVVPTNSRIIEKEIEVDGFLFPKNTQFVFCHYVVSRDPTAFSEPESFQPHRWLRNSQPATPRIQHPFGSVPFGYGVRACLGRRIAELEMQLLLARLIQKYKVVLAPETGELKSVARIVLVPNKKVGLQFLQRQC
In short: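 V79-4 fibroblasts stably expressing wild-type CYP27A1 were cultured in supplemented DMEM and plated in 6-well plates 24 h before use. They were incubated for 24 h in 1% BSA DMEM with 1α-OH-D₃ substrate plus DPPD, with inhibitors at four concentrations (10⁻⁴–10⁻⁷ M). No-inhibitor, dead-cell and no-cell controls were included. Methanol stopped the reaction, then Bligh-Dyer extraction and silica HPLC with photodiode-array detection quantified the metabolite.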

Chain of 1,25-dihydroxyvitamin D(3) 24-hydroxylase, mitochondrial (Homo sapiens, UniProt Q07973, L148F) (Q07973 36-514 L148F limits assumed): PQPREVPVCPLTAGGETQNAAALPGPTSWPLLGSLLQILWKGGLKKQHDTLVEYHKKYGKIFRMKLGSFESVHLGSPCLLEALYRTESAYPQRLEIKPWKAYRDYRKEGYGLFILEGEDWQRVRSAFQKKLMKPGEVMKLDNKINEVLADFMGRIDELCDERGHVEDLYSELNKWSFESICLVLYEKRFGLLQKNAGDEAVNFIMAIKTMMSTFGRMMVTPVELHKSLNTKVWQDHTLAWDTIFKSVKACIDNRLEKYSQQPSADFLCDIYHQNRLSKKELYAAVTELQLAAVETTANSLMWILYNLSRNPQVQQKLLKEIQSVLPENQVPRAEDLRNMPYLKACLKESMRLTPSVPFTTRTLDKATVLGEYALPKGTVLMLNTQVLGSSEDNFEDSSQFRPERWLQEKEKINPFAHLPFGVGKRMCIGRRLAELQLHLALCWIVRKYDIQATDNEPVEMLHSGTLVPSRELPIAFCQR
Chain of 1,25-dihydroxyvitamin D(3) 24-hydroxylase, mitochondrial (Homo sapiens, UniProt Q07973, M416T) (Q07973 36-514 M416T limits assumed): as the sequence (Q07973 36-514 L148F limits assumed) above, with F113L, M381T counted along it

| inhibition (INH) [1] | IC50 [2] | inhibition (INH) [3] | IC50 [4] | Structure (SMILES) |
| --- | --- | --- | --- | --- |
| Active | 25.6 µM | Active |  | COc1ccc2c(c1)CCC(Cc1ccccc1CCc1ccccc1)C2=O (stereo not given) |
|  | 111 µM |  |  | COc1ccc2c(c1)CC/C(=C\c1ccccc1-c1ccccc1)C2=O |
|  | 5.08 µM |  | 5.69 µM | COc1ccc2c(c1)CC/C(=C\c1ccccc1/C=C/c1ccccc1)C2=O |
|  | 2.08 µM |  | 5.34 µM | COc1ccc2c(c1)CCC(Cc1ccccc1C(F)(F)F)C2=O (stereo not given) |
|  | 1.92 µM |  | 8.23 µM | CCc1ccccc1CC1CCc2cc(OC)ccc2C1=O (stereo not given) |
|  | 16.3 µM |  | 0.059 µM | COc1ccc2c(c1)CCC(Cc1ccccc1Br)C2=O (stereo not given) |
|  | 128 µM |  |  | COc1ccc2c(c1)CCC(Cc1ccccc1-c1ccccc1)C2=O (stereo not given) |
|  | 343 µM |  |  | COc1ccc2c(c1)CCC(Cc1ccccc1/C=C/c1ccccc1)C2=O (stereo not given) |
|  | 11.2 µM |  |  | COc1ccc2c(c1)CC/C(=C\c1ccccc1C(F)(F)F)C2=O |
|  | 10.8 µM |  |  | CCc1ccccc1/C=C1\CCc2cc(OC)ccc2C1=O |
|  | 480 µM |  |  | COc1ccc2c(c1)CC/C(=C\c1ccccc1C)C2=O |
|  | 127 µM |  |  | COc1ccc2c(c1)CCC(Cc1ccccc1C)C2=O (stereo not given) |
|  | 122 µM |  | 4.33 µM | COc1ccc2c(c1)CC/C(=C\c1ccccc1Br)C2=O |
